Activity calls are given as the source filed them. The rule behind the calls is not given here.
Key:
[1] = biological target: T1, Sphingosine-1-phosphate transporter SPNS2 (Mus musculus) (UniProt Q91VM4); test: Inhibition of mouse Spns2 expressed in Hela cells assessed as S1P release at 1 uM incubated for 18 to 20 hrs by LC-MS/MS analysis relative to control; format: cell-based; conditions: time 18-20 hrs
T1 sequence (whole entry): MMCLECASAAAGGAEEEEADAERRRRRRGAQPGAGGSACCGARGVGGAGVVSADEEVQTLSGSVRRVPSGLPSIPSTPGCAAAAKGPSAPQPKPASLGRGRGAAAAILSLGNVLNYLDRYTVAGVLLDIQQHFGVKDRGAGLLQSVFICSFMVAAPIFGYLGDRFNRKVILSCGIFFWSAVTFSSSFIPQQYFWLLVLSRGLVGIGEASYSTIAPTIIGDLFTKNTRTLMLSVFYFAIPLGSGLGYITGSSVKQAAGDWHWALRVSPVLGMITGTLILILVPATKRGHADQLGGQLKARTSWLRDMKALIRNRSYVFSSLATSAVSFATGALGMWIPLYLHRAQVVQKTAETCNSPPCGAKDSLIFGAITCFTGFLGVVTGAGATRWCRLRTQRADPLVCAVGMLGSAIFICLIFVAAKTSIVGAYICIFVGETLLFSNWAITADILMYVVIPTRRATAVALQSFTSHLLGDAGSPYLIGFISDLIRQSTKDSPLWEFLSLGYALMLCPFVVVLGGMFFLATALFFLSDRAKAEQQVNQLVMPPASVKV
How it was run: (§1)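 HeLa cells stably transfected (G418 selection) with mouse Spns2, grown to near confluence. Medium was replaced with RPMI 1640 containing 0.2% fatty acid-free BSA, 1 mM 4-deoxypyridoxine, 2 mM NaF and 0.2 mM Na3VO4. Compound was added to duplicate wells (0-2 μM) for 18–20 h. Medium S1P was measured by LC-MS/MS against d7-S1P and expressed as % inhibition versus no-inhibitor control.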

[2] = biological target: T1, Sphingosine-1-phosphate transporter SPNS2 (Mus musculus); test: Inhibition of mouse Spns2 expressed in Hela cells assessed as S1P release at 0.3 uM incubated for 18 to 20 hrs by LC-MS/MS analysis relative to control; format: cell-based; conditions: time 18-20 hrs; how it was run: as §1
Mus musculus [3] = test: Decrease in plasma S1P level in mouse C57BL/6j at 10 mg/kg, ip measured after 4 hrs by LC-MS/MS analysis; format: functional, organism-based
How it was run: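 Female C57BL/6j mice were injected IP at 10 mg/Kg, or with vehicle (PEG400/ethanol/solutol/water). Plasma was taken 4 h post dose. S1P was quantified by LC-MS/MS after TCA precipitation with a d7-S1P internal standard and methanol extraction. Comparison was by t-test.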

Mus musculus [4] = test: Decrease in circulating lymphocyte count in mouse C57BL/6j blood at 10 mg/kg, ip […]

Row | SMILES | inhibition [1] | also measured
1 | CCCCCCCCCCc1ccc2oc(NC3CNC3)nc2c1 | 20% | –
2 | CCCCCCCCCCc1ccc2oc(NC[C@@H]3CCCNC3)nc2c1 | 32% | –
3 | CCCCCCCCCCc1ccc2oc(NCC3CCNCC3)nc2c1 | 14% | –
4 | CCCCCCCCCCc1ccc(-c2noc(CCCN)n2)cc1 | 44% | inhibition [2]: 30%
5 | CCCCCCCCCCc1ccc2oc(N3CCNCC3)nc2c1 | 18% | –
6 | CCCCCCCCCCc1ccc2oc(N(C)CCN)nc2c1 | 0% | –
7 | CCCCCCCCCCc1ccc2oc(NCCCCN)nc2c1 | 32% | –
8 | CCCCCCCCCCc1ccc2oc(N[C@H]3CCCNC3)nc2c1 | 50% | –
9 | CCCCCCCCc1ccc2oc(NC[C@H]3CCNC3)nc2c1 | – | inhibition [2]: 42%
10 | CCCCCCCCCCc1ccc2oc(NC3CCNCC3)nc2c1 | 54% | –
11 | CCCCCCCCCCc1ccc2oc(NCCCCCN)nc2c1 | 35% | –
12 | CCCCCCCCCCc1ccc2oc(NC[C@H]3CCCNC3)nc2c1 | 2% | –
13 | CCCCCCCCCCc1ccc2oc(NC[C@H]3CCCN3)nc2c1 | 0% | –
14 | CCCCCCCCCc1ccc2oc(NC[C@H]3CCNC3)nc2c1 | – | inhibition [2]: 77%
15 | CCCCCCCCCCc1ccc2[nH]c(NC[C@H]3CCNC3)nc2c1 | – | inhibition [2]: 34%
16 | CCCCCCCCCCc1ccc2oc(CCCCCN)nc2c1 | 25% | –

Row | SMILES | inhibition [1] | also measured
17 | CCCCCCCCCCc1ccc2oc(NCCN)nc2c1 | 16% | –
18 | CCCCCCCCCCCc1ccc2oc(NC[C@H]3CCNC3)nc2c1 | – | inhibition [2]: 52%
19 | CCCCCCCCCCc1ccc2oc(N[C@H]3CCNC3)nc2c1 | 75% | –
20 | CCCCCCCCCCCCc1ccc2oc(NC[C@H]3CCNC3)nc2c1 | – | inhibition [2]: 36%
21 | CCCCCCCCCCc1ccc2oc(NC[C@@H]3CCNC3)nc2c1 | 50% | –
22 | CCCCCCCCCCc1ccc2oc(CCCCN)nc2c1 | 0% | –
23 | CCCCCCCCCCc1ccc2oc(NCCCN)nc2c1 | 15% | –
24 | CCCCCCCCCCc1ccc2oc(NC[C@H]3CCNC3)nc2c1 | 87% | inhibition [2]: 56%; Activity (Mus musculus [3]): inactive; Activity (Mus musculus [4]): Active
25 | CCCCCCCCCCc1ccc2oc(N[C@@H]3CCNC3)nc2c1 | 47% | –
26 | CCCCCCCCCCc1ccc2oc(CCCN)nc2c1 | 40% | –
27 | CCCCCCCCCCc1ccc2oc(N[C@@H]3CCCNC3)nc2c1 | 63% | –
28 | CCCCCCCCCCc1ccc2oc(N(CCN)CCN)nc2c1 | 25% | –
29 | CCCCCCCCCCc1ccc2oc(NC[C@@H]3CCCN3)nc2c1 | 6% | –
30 | CCCCCCCCCCc1ccc2oc(CCN)nc2c1 | 5% | –
31 | CCCCCCCCCCc1ccc2oc(N3CC[C@H](N)C3)nc2c1 | 1% | –
32 | CCCCCCCCCCc1ccc2oc(N3CC[C@@H](N)C3)nc2c1 | 4% | –

— ChEMBL document CHEMBL5380846, “2-Aminobenzoxazole Derivatives as Potent Inhibitors of the Sphingosine-1-Phosphate Transporter Spinster Homolog 2 (Spns2)” (J Med Chem, 2023)
